Measured values from ChEMBL document CHEMBL1255259, “Phosphorothioate-modified oligodeoxynucleotides inhibit human cytomegalovirus replication by blocking virus entry” (Antimicrob Agents Chemother, 2008).
The source made the active and inactive calls. No cut-off for these calls is given here.

How the values were obtained:
[1] = Cytotoxicity against HELF assessed as cell viability after 6 days by MTT assay; assay type: cell-based; details: human, HELF cells
In short: (§1)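 HELF exposed to rising ODN concentrations (up to 10 μM) for 6 days; viable cells measured by MTT. CC50 taken as concentration that cuts viability to 50%.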

[2] = system: Human betaherpesvirus 5; experiment: Antimicrobial activity against Human cytomegalovirus AD169 infected in 1 uM compound pretreated HELF assessed as inhibition of viral replication measured after 6 days post-infection; assay type: functional, organism-based
In short: (§2)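 HELF pretreated with ODN 1 h before infection with HCMV AD169 (MOI 1); ODN kept in medium after 2 h adsorption at 37°C. At 6 days p.i., cells plus supernatants sonicated and titrated by plaque assay on HELF; plaques counted microscopically, expressed as PFU/ml (log10) or % of control. IC50/IC90 by linear regression; duplicate wells, three independent experiments, means ± SD.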

[3] = system: Human betaherpesvirus 5; experiment: Antimicrobial activity against Human cytomegalovirus AD169 infected in 0.1 uM compound pretreated HELF assessed as inhibition of viral replication measured after 6 days post-infection; assay type: functional, organism-based; in short: as §2
[4] = system: Human betaherpesvirus 5; experiment: Antimicrobial activity against 0.1 uM compound pretreated Human cytomegalovirus AD169 infected in HELF assessed as reduction in viral titer 37 degC; assay type: functional, organism-based
In short: (§3)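 HCMV AD169 (10^4 PFU) incubated with ODN at 0.1 μM at 4 or 37°C for various times; samples then diluted to bring ODN below an antivirally active level; residual infectivity titrated by plaque assay on HELF. Means ± SD of three independent experiments.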

[5] = system: Human betaherpesvirus 5; experiment: Antimicrobial activity against Human cytomegalovirus AD169 infected in compound pretreated HELF assessed as inhibition of viral replication measured after 6 days post-infection; assay type: functional, organism-based; details: Human betaherpesvirus 5, AD169, HELF; in short: as §2
[6] = system: Human betaherpesvirus 5; experiment: Antimicrobial activity against 0.1 uM compound pretreated Human cytomegalovirus AD169 infected in HELF assessed as reduction in viral titer at 4 degC; assay type: functional, organism-based; in short: as §3
[7] = Cytotoxicity against HELF assessed as cell viability by MTT assay after 6 days at <=10 uM; assay type: cell-based; details: human, 144 h; in short: as §1

Compound	CC50 at 144 h [1] [µM]	inhibition [2]	inhibition [3]	inhibition [4]	IC50 [5] [µM]	IC90 [5] [µM]	inhibition [6]	Activity [7]
Cc1cn([C@H]2C[C@H](OP(=O)(O)OC[C@H]3O[C@@H](n4ccc(N)nc4=O)[C@H](O)[C@@H]3OP(=O)(O)OC[C@H]3O[C@@H](n4cnc5c(=O)[nH]c(N)nc54)[C@H](O)[C@@H]3OP(=O)(O)OC[C@H]3O[C@@H](n4cc(C)c(=O)[nH]c4=O)C[C@@H]3OP(=O)(O)OC[C@H]3O[C@@H](n4ccc(N)nc4=O)[C@H](O)[C@@H]3OP(=O)(O)OC[C@H]3O[C@@H](n4cnc5c(=O)[nH]c(N)nc54)[C@H](O)[C@@H]3OP(=O)(O)OC[C@H]3O[C@@H](n4cnc5c(=O)[nH]c(N)nc54)[C@H](O)[C@@H]3OP(O)(=S)OC[C@H]3O[C@@H](n4cnc5c(=O)[nH]c(N)nc54)[C@H](O)[C@@H]3OP(O)(=S)OC[C@H]3O[C@@H](n4cnc5c(=O)[nH]c(N)nc54)[C@H](O)[C@@H]3OP(O)(=S)OC[C@H]3O[C@@H](n4cnc5c(=O)[nH]c(N)nc54)[C@H](O)[C@@H]3OP(O)(=S)OC[C@H]3O[C@@H](n4cnc5c(=O)[nH]c(N)nc54)[C@H](O)[C@@H]3OP(O)(O)=S)[C@@H](COP(=O)(O)O[C@H]3[C@@H](O)[C@H](n4cnc5c(N)ncnc54)O[C@@H]3COP(=O)(O)O[C@H]3[C@@H](O)[C@H](n4cnc5c(=O)[nH]c(N)nc54)O[C@@H]3COP(=O)(O)O[C@H]3[C@@H](O)[C@H](n4ccc(N)nc4=O)O[C@@H]3COP(=O)(O)O[C@H]3[C@@H](O)[C@H](n4cnc5c(N)ncnc54)O[C@@H]3COP(=O)(O)O[C@H]3[C@@H](O)[C@H](n4cnc5c(=O)[nH]c(N)nc54)O[C@@H]3COP(=O)(O)O[C@H]3[C@@H](O)[C@H](n4cnc5c(=O)[nH]c(N)nc54)O[C@@H]3COP(=O)(O)O[C@H]3[C@@H](O)[C@H](n4cnc5c(=O)[nH]c(N)nc54)O[C@@H]3COP(O)(=S)O[C@H]3[C@@H](O)[C@H](n4cnc5c(=O)[nH]c(N)nc54)O[C@@H]3COP(O)(=S)O[C@H]3[C@@H](O)[C@H](n4cnc5c(=O)[nH]c(N)nc54)O[C@@H]3CO)O2)c(=O)[nH]c1=O (some centres not stated)	> 10	Active	Active	inactive	0.14	3.6	inactive	Non-toxic
Cc1cn([C@H]2C[C@H](OP(=O)(O)O)[C@@H](COP(=O)(O)O[C@H]3C[C@H](n4cc(C)c(=O)[nH]c4=O)O[C@@H]3COP(=O)(O)O[C@H]3[C@@H](O)[C@H](n4cnc5c(=O)[nH]c(N)nc54)O[C@@H]3COP(=O)(O)O[C@H]3[C@@H](O)[C@H](n4ccc(N)nc4=O)O[C@@H]3COP(=O)(O)O[C@H]3C[C@H](n4cc(C)c(=O)[nH]c4=O)O[C@@H]3COP(=O)(O)O[C@H]3[C@@H](O)[C@H](n4cnc5c(=O)[nH]c(N)nc54)O[C@@H]3COP(=O)(O)O[C@H]3C[C@H](n4cc(C)c(=O)[nH]c4=O)O[C@@H]3COP(=O)(O)O[C@H]3C[C@H](n4cc(C)c(=O)[nH]c4=O)O[C@@H]3COP(=O)(O)O[C@H]3C[C@H](n4cc(C)c(=O)[nH]c4=O)O[C@@H]3COP(=O)(O)O[C@H]3C[C@H](n4cc(C)c(=O)[nH]c4=O)O[C@@H]3COP(=O)(O)O[C@H]3[C@@H](O)[C@H](n4cnc5c(=O)[nH]c(N)nc54)O[C@@H]3COP(=O)(O)O[C@H]3[C@@H](O)[C@H](n4ccc(N)nc4=O)O[C@@H]3COP(=O)(O)O[C@H]3C[C@H](n4cc(C)c(=O)[nH]c4=O)O[C@@H]3COP(=O)(O)O[C@H]3[C@@H](O)[C@H](n4cnc5c(=O)[nH]c(N)nc54)O[C@@H]3COP(=O)(O)O[C@H]3C[C@H](n4cc(C)c(=O)[nH]c4=O)O[C@@H]3COP(=O)(O)O[C@H]3C[C@H](n4cc(C)c(=O)[nH]c4=O)O[C@@H]3COP(=O)(O)O[C@H]3C[C@H](n4cc(C)c(=O)[nH]c4=O)O[C@@H]3COP(=O)(O)O[C@H]3C[C@H](n4cc(C)c(=O)[nH]c4=O)O[C@@H]3COP(=O)(O)O[C@H]3[C@@H](O)[C@H](n4cnc5c(=O)[nH]c(N)nc54)O[C@@H]3COP(=O)(O)O[C@H]3[C@@H](O)[C@H](n4ccc(N)nc4=O)O[C@@H]3COP(=O)(O)O[C@H]3C[C@H](n4cc(C)c(=O)[nH]c4=O)O[C@@H]3COP(=O)(O)O[C@H]3[C@@H](O)[C@H](n4cnc5c(=O)[nH]c(N)nc54)O[C@@H]3COP(=O)(O)O[C@H]3[C@@H](O)[C@H](n4ccc(N)nc4=O)O[C@@H]3COP(=O)(O)O[C@H]3C[C@H](n4cc(C)c(=O)[nH]c4=O)O[C@@H]3CO)O2)c(=O)[nH]c1=O	> 10	Active	Active	inactive	3.8	> 10	inactive	Non-toxic
Cc1cn([C@H]2C[C@H](OP(O)(=S)OC[C@H]3O[C@@H](n4ccc(N)nc4=O)[C@H](O)[C@@H]3OP(O)(=S)OC[C@H]3O[C@@H](n4cnc5c(=O)[nH]c(N)nc54)[C@H](O)[C@@H]3OP(O)(=S)OC[C@H]3O[C@@H](n4cc(C)c(=O)[nH]c4=O)C[C@@H]3OP(O)(=S)OC[C@H]3O[C@@H](n4ccc(N)nc4=O)[C@H](O)[C@@H]3OP(O)(=S)OC[C@H]3O[C@@H](n4cnc5c(=O)[nH]c(N)nc54)[C@H](O)[C@@H]3OP(O)(=S)OC[C@H]3O[C@@H](n4cc(C)c(=O)[nH]c4=O)C[C@@H]3OP(O)(=S)OC[C@H]3O[C@@H](n4cc(C)c(=O)[nH]c4=O)C[C@@H]3OP(O)(=S)OC[C@H]3O[C@@H](n4cc(C)c(=O)[nH]c4=O)C[C@@H]3OP(O)(=S)OC[C@H]3O[C@@H](n4cc(C)c(=O)[nH]c4=O)C[C@@H]3OP(O)(=S)OC[C@H]3O[C@@H](n4ccc(N)nc4=O)[C@H](O)[C@@H]3OP(O)(=S)OC[C@H]3O[C@@H](n4cnc5c(=O)[nH]c(N)nc54)[C@H](O)[C@@H]3OP(O)(=S)OC[C@H]3O[C@@H](n4cnc5c(=O)[nH]c(N)nc54)[C@H](O)[C@@H]3OP(O)(=S)OC[C@H]3O[C@@H](n4ccc(N)nc4=O)[C@H](O)[C@@H]3OP(O)(=S)OC[C@H]3O[C@@H](n4cnc5c(=O)[nH]c(N)nc54)[C@H](O)[C@@H]3OP(O)(=S)OC[C@H]3O[C@@H](n4ccc(N)nc4=O)[C@H](O)[C@@H]3OP(O)(=S)OC[C@H]3O[C@@H](n4cnc5c(=O)[nH]c(N)nc54)[C@H](O)[C@@H]3OP(O)(=S)OC[C@H]3O[C@@H](n4ccc(N)nc4=O)[C@H](O)[C@@H]3OP(O)(=S)OC[C@H]3O[C@@H](n4cnc5c(=O)[nH]c(N)nc54)[C@H](O)[C@@H]3OP(O)(=S)OC[C@H]3O[C@@H](n4ccc(N)nc4=O)[C@H](O)[C@@H]3OP(O)(=S)OC[C@H]3O[C@@H](n4ccc(N)nc4=O)[C@H](O)[C@@H]3OP(O)(=S)OC[C@H]3O[C@@H](n4cnc5c(=O)[nH]c(N)nc54)[C@H](O)[C@@H]3OP(O)(O)=S)[C@@H](CO)O2)c(=O)[nH]c1=O (some centres not stated)	> 10	Active	Active	inactive	0.1	3.2	inactive	Non-toxic
Cc1cn([C@H]2C[C@H](OP(O)(=S)OC[C@H]3O[C@@H](n4cc(C)c(=O)[nH]c4=O)C[C@@H]3OP(O)(O)=S)[C@@H](OOP(O)(=S)O[C@H]3[C@@H](O)[C@H](n4ccc(N)nc4=O)O[C@@H]3COP(O)(=S)O[C@H]3[C@@H](O)[C@H](n4cnc5c(=O)[nH]c(N)nc54)O[C@@H]3COP(O)(=S)O[C@H]3[C@@H](O)[C@H](n4cnc5c(N)ncnc54)O[C@@H]3COP(O)(=S)O[C@H]3[C@@H](O)[C@H](n4cnc5c(=O)[nH]c(N)nc54)O[C@@H]3COP(O)(=S)O[C@H]3C[C@H](n4cc(C)c(=O)[nH]c4=O)O[C@@H]3COP(O)(=S)O[C@H]3[C@@H](O)[C@H](n4ccc(N)nc4=O)O[C@@H]3COP(O)(=S)O[C@H]3[C@@H](O)[C@H](n4ccc(N)nc4=O)O[C@@H]3COP(O)(=S)O[C@H]3C[C@H](n4cc(C)c(=O)[nH]c4=O)O[C@@H]3COP(O)(=S)O[C@H]3C[C@H](n4cc(C)c(=O)[nH]c4=O)O[C@@H]3COP(O)(=S)O[C@H]3[C@@H](O)[C@H](n4ccc(N)nc4=O)O[C@@H]3COP(O)(=S)O[C@H]3[C@@H](O)[C@H](n4cnc5c(=O)[nH]c(N)nc54)O[C@@H]3COP(O)(=S)O[C@H]3[C@@H](O)[C@H](n4cnc5c(N)ncnc54)O[C@@H]3COP(O)(=S)O[C@H]3[C@@H](O)[C@H](n4cnc5c(=O)[nH]c(N)nc54)O[C@@H]3COP(O)(=S)O[C@H]3C[C@H](n4cc(C)c(=O)[nH]c4=O)O[C@@H]3COP(O)(=S)O[C@H]3[C@@H](O)[C@H](n4cnc5c(N)ncnc54)O[C@@H]3COP(O)(=S)O[C@H]3[C@@H](O)[C@H](n4ccc(N)nc4=O)O[C@@H]3COP(O)(=S)O[C@H]3[C@@H](O)[C@H](n4ccc(N)nc4=O)O[C@@H]3COP(O)(=S)O[C@H]3C[C@H](n4cc(C)c(=O)[nH]c4=O)O[C@@H]3CO)O2)c(=O)[nH]c1=O (some centres not stated)	> 10	Active	Active	inactive	0.2	> 5	inactive	Non-toxic
